PMC2217204 (The Journal of General Physiology, 2000)
“And” between values parts separate entries of the source, which are not always exact repeats. Identical values can stand only once. Like-named read-outs stand apart in the source and are kept apart here.

What was measured:
KACh channel [1] = molecular target: T1, KACh channel (Rattus norvegicus, UniProt P48548+P63251); type: cell-based; settings: for IC50 / K 1/2 (effect on ATP-dependent gating of KACh channel): atrial inside-out patches, 100 μM GTP and 4 mM ATP, lipid 0.1, 1, 3, 10 and 30 μM, n = 3 each; for reversal of inhibition of ATP-dependent gating: fatty acid–free albumin 50 μg/ml
T1 sequence (P63251 1-501): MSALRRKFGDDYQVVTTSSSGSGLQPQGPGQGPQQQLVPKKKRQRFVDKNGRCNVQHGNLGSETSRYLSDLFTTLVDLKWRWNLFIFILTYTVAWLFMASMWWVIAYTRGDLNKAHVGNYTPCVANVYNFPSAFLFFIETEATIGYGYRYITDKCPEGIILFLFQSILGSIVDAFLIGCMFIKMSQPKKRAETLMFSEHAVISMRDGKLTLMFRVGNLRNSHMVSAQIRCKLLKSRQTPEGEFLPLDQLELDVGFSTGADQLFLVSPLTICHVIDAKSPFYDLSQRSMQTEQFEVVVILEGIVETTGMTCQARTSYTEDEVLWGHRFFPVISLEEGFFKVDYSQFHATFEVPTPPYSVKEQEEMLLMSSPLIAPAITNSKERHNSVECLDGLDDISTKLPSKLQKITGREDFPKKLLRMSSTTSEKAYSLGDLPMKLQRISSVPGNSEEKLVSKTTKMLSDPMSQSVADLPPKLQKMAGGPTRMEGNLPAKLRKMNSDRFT
T1 sequence (P48548 1-419): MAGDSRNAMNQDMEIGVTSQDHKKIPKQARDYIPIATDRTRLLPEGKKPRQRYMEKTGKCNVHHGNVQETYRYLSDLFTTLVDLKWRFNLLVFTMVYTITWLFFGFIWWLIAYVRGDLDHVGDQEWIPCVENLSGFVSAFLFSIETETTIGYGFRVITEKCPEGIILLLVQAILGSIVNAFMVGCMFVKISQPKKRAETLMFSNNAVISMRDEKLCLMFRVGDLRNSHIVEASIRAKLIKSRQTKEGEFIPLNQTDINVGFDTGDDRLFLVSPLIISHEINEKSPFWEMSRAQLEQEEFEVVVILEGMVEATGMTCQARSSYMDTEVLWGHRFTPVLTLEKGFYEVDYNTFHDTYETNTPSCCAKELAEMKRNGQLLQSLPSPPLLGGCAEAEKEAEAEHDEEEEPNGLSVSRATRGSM

KACh channel [2] = molecular target: T1, KACh channel; type: cell-based
In short: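 Inside-out patches from cultured newborn-rat atrial cells, 10 μM ACh in pipette, −60 mV, 24–26°C. Channels were activated by 100 μM GTP in the bath, then 4 mM ATP was added, with free Mg2+ held at 0.5 mM. nPo from 1–2 min of recording. Open and closed times came from maximum-likelihood fits of idealized records to schemes with 2–3 closed and two open states, using patches with ≤4 open levels.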

K1 channel = experiment: ATP-activated background K1 channel, atrial inside-out patches; type: cell-based, rat; settings: 4 mM ATP in bath, inside-out atrial patch
KACh channel [3] = molecular target: T1, KACh channel; type: cell-based; settings: 4 mM ATP with 100 μM GTP in pipette, 10 μM ACh, outside-out
In short: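 Cultured atrial myocytes from 1-day-old rats; outside-out patches at −60 mV, 24–26°C. Pipette held […] 100 μM GTP, GTP plus 4 mM ATP, or these plus atrial cytosolic fraction (5 mg protein/ml). Symmetrical 140 mM KCl, 0.5 mM MgCl2, 5 mM EGTA, 10 mM HEPES, pH 7.2. nPo from 1–2 min of recording.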

KACh channel [4] = molecular target: T1, KACh channel; settings: cited from earlier work; for effect on KACh channel activity: physiological concentrations, ref Hong et al. 1996
KACh channel [5] = molecular target: T1, KACh channel; type: cell-based; settings: for τo1: 100 μM phospholipid, inside-out, n = 3
KATP channel = KATP channel (Rattus norvegicus, UniProt P70673); experiment: KATP channel, inside-out patches from adult rat ventricular cells; type: cell-based; settings: PIP2 applied soon after patch excision
In short: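 KATP channels that appeared on forming inside-out patches were tested with 5 μM arachidonic acid on the cytoplasmic side. In some patches channels were first allowed to run down, then briefly exposed to 3 mM ATP to reactivate them before fatty acid was applied. Recordings were at 24–26°C; 2 μM was also tested (n = 3).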

[6] = K 1/2 (effect on ATP-dependent gating of KACh channel)
[7] = read-out: K 1/2 (effect on ATP-dependent gating of KACh channel)

Sequence of KATP channel (P70673 whole entry): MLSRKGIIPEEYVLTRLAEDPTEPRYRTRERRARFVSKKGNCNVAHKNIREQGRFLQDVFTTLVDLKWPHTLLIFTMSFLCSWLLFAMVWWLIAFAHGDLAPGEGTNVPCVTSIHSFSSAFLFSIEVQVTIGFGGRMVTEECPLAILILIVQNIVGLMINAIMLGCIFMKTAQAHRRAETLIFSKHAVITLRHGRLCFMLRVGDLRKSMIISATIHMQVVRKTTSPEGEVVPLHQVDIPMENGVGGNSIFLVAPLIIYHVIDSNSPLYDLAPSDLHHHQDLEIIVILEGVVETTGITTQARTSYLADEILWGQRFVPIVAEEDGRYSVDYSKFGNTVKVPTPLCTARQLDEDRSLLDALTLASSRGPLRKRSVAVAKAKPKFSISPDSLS
Sequence of KATP channel (Q63563 whole entry partner): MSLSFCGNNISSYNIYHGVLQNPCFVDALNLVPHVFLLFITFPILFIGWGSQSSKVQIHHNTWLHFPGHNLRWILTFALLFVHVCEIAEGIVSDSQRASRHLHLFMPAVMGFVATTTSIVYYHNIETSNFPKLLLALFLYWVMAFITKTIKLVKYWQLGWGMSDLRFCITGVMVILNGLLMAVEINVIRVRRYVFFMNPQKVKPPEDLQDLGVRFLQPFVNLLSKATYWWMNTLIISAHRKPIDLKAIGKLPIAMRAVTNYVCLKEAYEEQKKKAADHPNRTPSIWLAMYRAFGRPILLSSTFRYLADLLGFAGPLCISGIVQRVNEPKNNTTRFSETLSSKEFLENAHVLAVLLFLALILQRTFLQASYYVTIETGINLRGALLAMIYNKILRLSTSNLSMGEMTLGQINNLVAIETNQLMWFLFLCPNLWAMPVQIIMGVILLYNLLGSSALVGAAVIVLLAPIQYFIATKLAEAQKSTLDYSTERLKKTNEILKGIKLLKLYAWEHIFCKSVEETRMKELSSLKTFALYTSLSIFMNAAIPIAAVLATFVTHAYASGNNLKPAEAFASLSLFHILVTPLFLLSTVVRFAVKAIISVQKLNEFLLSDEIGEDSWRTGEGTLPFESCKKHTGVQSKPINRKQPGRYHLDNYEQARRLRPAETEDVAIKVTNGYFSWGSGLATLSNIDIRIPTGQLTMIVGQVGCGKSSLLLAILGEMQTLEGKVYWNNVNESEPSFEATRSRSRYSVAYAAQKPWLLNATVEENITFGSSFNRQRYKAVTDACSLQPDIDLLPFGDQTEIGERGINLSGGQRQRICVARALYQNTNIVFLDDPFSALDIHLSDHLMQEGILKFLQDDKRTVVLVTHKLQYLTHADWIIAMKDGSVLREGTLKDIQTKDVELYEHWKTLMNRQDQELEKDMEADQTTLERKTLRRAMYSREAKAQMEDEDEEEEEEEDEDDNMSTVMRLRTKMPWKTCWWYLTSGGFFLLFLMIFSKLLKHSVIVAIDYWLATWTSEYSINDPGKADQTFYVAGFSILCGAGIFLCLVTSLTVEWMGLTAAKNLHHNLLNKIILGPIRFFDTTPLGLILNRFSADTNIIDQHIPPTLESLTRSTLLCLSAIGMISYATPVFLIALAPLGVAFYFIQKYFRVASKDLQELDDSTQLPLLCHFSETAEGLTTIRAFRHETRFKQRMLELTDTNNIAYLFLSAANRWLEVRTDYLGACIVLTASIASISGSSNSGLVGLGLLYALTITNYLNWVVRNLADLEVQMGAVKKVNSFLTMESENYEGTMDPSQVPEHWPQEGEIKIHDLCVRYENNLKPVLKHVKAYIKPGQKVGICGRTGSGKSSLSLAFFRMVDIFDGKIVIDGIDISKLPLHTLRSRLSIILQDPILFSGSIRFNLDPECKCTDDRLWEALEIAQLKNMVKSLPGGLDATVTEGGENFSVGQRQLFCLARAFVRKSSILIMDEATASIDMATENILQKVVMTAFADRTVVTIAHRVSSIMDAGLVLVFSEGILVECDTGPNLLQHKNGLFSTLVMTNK

## CCCCCCCC(=O)OCC(CO)OC(=O)CCCCCCC (stereo not drawn) [1,2-dioctanoylglycerol]
KACh channel [1]; [6]
  IC50: 2.8 ± 0.4 µM

## CCCCCCCC/C=C\CCCCCCCC(=O)OCC(CO)OC(=O)CCCCCCC/C=C\CCCCCCCC (stereo not drawn) [1,2-dioleoylglycerol]
KACh channel [1]; [6]
  IC50: 21 ± 3 µM

## CCCCC/C=C\C/C=C\CCCCCCCC(=O)OCC(O)CO (stereo not drawn) [1-monolinoleoylglycerol]
KACh channel [1]; [6]
  IC50: 8.4 ± 2.2 µM

## CCCCCCCC/C=C\CCCCCCCC(=O)OCC(O)CO (stereo not drawn) [1-monooleoylglycerol]
KACh channel [1]; [6]
  IC50: 42 ± 6 µM

## CCCCCC/C=C\CCCCCCCC(=O)OCC(O)CO (stereo not drawn) [1-monopalmitoleoylglycerol]
KACh channel [1]; [6]
  IC50: 52 ± 7 µM

## CCCCCCCC/C=C\CCCCCCCC(=O)OCC(CO)OC(C)=O (stereo not drawn) [1-oleoyl-2-acetylglycerol]
KACh channel [1]; [6]
  IC50: 22 ± 3 µM

## CCCCC/C=C\C/C=C\C/C=C\C/C=C\CCCC(=O)O[C@@H](CO)COC(=O)CCCCCCCCCCCCCCCCC [1-stearoyl-2-arachidonoyl-sn-glycerol]
KACh channel [1]
  K 1/2 (effect on ATP-dependent gating of KACh channel): No effect

## CCCCC/C=C\C/C=C\CCCCCCCC(=O)O[C@@H](CO)COC(=O)CCCCCCCCCCCCCCCCC [1-stearoyl-2-linoleoyl-sn-glycerol]
KACh channel [1]
  K 1/2 (effect on ATP-dependent gating of KACh channel): No effect

## CCCCCCCC/C=C\CCCCCCCC(=O)OC(CO)CO [2-monooleoylglycerol]
KACh channel [1]; [6]
  IC50: 48 ± 8 µM

## Nc1ncnc2c1ncn2[C@@H]1O[C@H](COP(=O)(O)OP(=O)(O)OP(=O)(O)O)[C@@H](O)[C@H]1O [ATP]
KACh channel [2]; 4 mM ATP added to GTP, inside-out patches
  increase in nPo: approximately fivefold increase
KACh channel [2]; 4 mM ATP, inside-out patches
  mean closed time of long closings (C1): 62 ms
KACh channel [2]; n = 3
  Hill coefficient of [ATP]–nPo relationship: 1.9 ± 0.2
K1 channel
  activation of K1 channel: quickly activated
KACh channel [3]
  channel activity (nPo) with ATP versus without: approximately fivefold higher

## CCCCC/C=C\C/C=C\C/C=C\C/C=C\CCCC(=O)OC [Arachidonic acid methyl ester]
KACh channel [1]; [7]
  IC50: 12 ± 3 µM

## CCCCC/C=C\C/C=C\C/C=C\C/C=C\CCCCO [Arachidonyl alcohol]
KACh channel [1]; [7]
  IC50: 44 ± 7 µM

## [Ca+2] [Ca^2+]
KACh channel [4]; at concentrations above 30 μM, ref Kim 1991
  effect on open time constant of the KACh channel: decreased
KACh channel [4]
  effect on KACh channel activity: no significant effect

## CCCCCCCC(=O)O [Caprylic acid (8:0), Caprylic acid]
KACh channel [1]
  K 1/2 (effect on ATP-dependent gating of KACh channel): No effect

## CCCCCCCCCCCCCC=CC(O)C(CO)NC(C)=O (stereo not drawn) [Ceramide (C-2)]
KACh channel [1]
  K 1/2 (effect on ATP-dependent gating of KACh channel): No effect

## CC/C=C\C/C=C\C/C=C\C/C=C\C/C=C\C/C=C\CCC(=O)O [Docosahexaenoic acid [22:6 (n-3)], Docosahexaenoic acid]
KACh channel [1]; [6]
  IC50: 1.4 ± 0.2 µM

## CC/C=C\C/C=C\C/C=C\C/C=C\C/C=C\CCCC(=O)O [Eicosapentaenoic acid [20:5 (n-3)], Eicosapentaenoic acid]
KACh channel [1]; [6]
  IC50: 5.6 ± 2.2 µM

## CCCCCCCC/C=C/CCCCCCCC(=O)O [Elaidic acid [t-18:1 (n-9)], Elaidic acid]
KACh channel [1]; [6]
  IC50: 21.6 ± 4.8 µM

## OCC(O)CO [Glycerol]
KACh channel [1]
  K 1/2 (effect on ATP-dependent gating of KACh channel): No effect

## O=P(O)(O)OCC(O)CO (stereo not drawn) [Glycerophosphate]
KACh channel [1]
  K 1/2 (effect on ATP-dependent gating of KACh channel): No effect

## CCCCC/C=C\C\C=C/C=C/C=C/[C@@H](SC[C@H](NC(=O)CC[C@H](N)C(=O)O)C(=O)NCC(=O)O)[C@@H](O)CCCC(=O)O [Leukotriene C4]
KACh channel [1]
  K 1/2 (effect on ATP-dependent gating of KACh channel): No effect

## CCCCC/C=C/C/C=C/CCCCCCCC(=O)O [Linoelaidic acid [t,t-18:2 (n-6)], Linoelaidic acid]
KACh channel [1]; [7]
  IC50: 3.2 ± 0.6 µM

## CCCCCCCC/C=C\CCCCCCCCCCCCCC(=O)O [Nervonic acid [24:1 (n-9)], Nervonic acid]
KACh channel [1]; [7]
  IC50: 12.5 ± 2.1 µM

## CCCCCCCC/C=C\CCCCCCCC(=O)O [Oleic acid [18:1 (n-9)], Oleic acid]
KACh channel [1]; 5 μM in the pipette solution (extracellular), after 5 min, n = 4 each
  inhibition of ATP-dependent gating, extracellular application: did not inhibit
KACh channel [1]; ATP-modified KACh channels, inside-out
  Hill coefficient of inhibition: ~2
KACh channel [1]; [6]
  IC50: 1.5 ± 0.2 µM
KACh channel [1]; read-out: partial inhibition of ATP-dependent gating, extracellular application
  inhibition at 50 µM: 65 ± 6%
KACh channel [1]; room temperature or 37°C for 30 min
  inhibitory potency after incubation: reduced their inhibitory potency significantly
KACh channel [5]; 2 μM fatty acid applied with 30 μM PIP2
  effect on PIP2-dependent gating of KACh channel: inhibited

## CCCCCCCCCCCCCCCC(=O)O [Palmitic acid (16:0), Palmitic acid]
KACh channel [1]
  K 1/2 (effect on ATP-dependent gating of KACh channel): No effect

## CCCCCC/C=C\CCCCCCCC(=O)O [Palmitoleic acid [16:1 (n-7)], Palmitoleic acid]
KACh channel [1]; [6]
  IC50: 10.5 ± 2.4 µM

## CCCCCCCCCCCCCC(=O)O[C@@H]1[C@@H](C)[C@@]2(O)[C@@H](C=C(CO)C[C@]3(O)C(=O)C(C)=C[C@@H]23)[C@@H]2C(C)(C)[C@]12OC(C)=O [Phorbol myristate acetate]
KACh channel [1]
  K 1/2 (effect on ATP-dependent gating of KACh channel): No effect

## CCCCC[C@H](O)/C=C/[C@H]1[C@H](O)CC(=O)[C@@H]1CCCCCCC(=O)O [Prostaglandin E1]
KACh channel [1]
  K 1/2 (effect on ATP-dependent gating of KACh channel): No effect

## NCCCCNCCCN [Spermidine]
KACh channel [1]
  K 1/2 (effect on ATP-dependent gating of KACh channel): No effect

## NCCCNCCCCNCCCN [Spermine]
KACh channel [1]
  K 1/2 (effect on ATP-dependent gating of KACh channel): No effect

## CCCCCCCCCCCCC/C=C/[C@@H](O)[C@@H](N)CO [Sphingosine (D-form), Sphingosine]
KACh channel [1]
  K 1/2 (effect on ATP-dependent gating of KACh channel): No effect

## CCCCCCCCCCCCCCCCCC(=O)O [Stearic acid (18:0), Stearic acid]
KACh channel [1]
  K 1/2 (effect on ATP-dependent gating of KACh channel): No effect

## Nc1nc2c(ncn2[C@@H]2O[C@@H]3COP(=O)(O)O[C@H]3[C@H]2O)c(=O)[nH]1 [cGMP]
KACh channel [4]
  effect on KACh channel activity: no significant effect

## O=P(O)(O)O[C@@H]1[C@H](O)[C@H](O)[C@@H](OP(=O)(O)O)[C@H](OP(=O)(O)O)[C@H]1O [inositol trisphosphate]
KACh channel [4]
  effect on KACh channel activity: no significant effect

## CC/C=C\C/C=C\C/C=C\CCCCCCCC(=O)O [α-linolenic acid [18:3 (n-3)], α-linolenic acid]
KACh channel [1]; [7]
  IC50: 6.2 ± 0.8 µM

## Lysophosphatidylethanolamine
KACh channel [1]
  K 1/2 (effect on ATP-dependent gating of KACh channel): No effect

## Phosphatidylserine
KACh channel [1]
  K 1/2 (effect on ATP-dependent gating of KACh channel): No effect

## albumin: fatty acid–free bovine serum albumin
KACh channel [1]
  reversal of inhibition of ATP-dependent gating: almost complete reversal
KACh channel [1]; listed as fatty acid-free albumin
  reversal of inhibition of ATP-dependent gating: completely remove

## phosphatidylcholine
KACh channel [5]
  τo1: 2.5 ± 0.6 ms

## phosphatidylethanolamine
KACh channel [5]
  τo1: 2.8 ± 0.5 ms

## phosphatidylinositol-4,5-bisphosphate [PIP2]
KACh channel [5]; 30 μM PIP2 after GTPγS (100 μM) activation
  open time constant of second open state: 2.6 ± 0.3 ms and 2.6 ms
KACh channel [5]; 30 μM PIP2 after GTPγS activation
  increase in channel activity: approximately twofold increase
KATP channel
  effect on rundown of KATP channels: prevented rundown
